Laboratory results taken from ChEMBL document CHEMBL1139971, “RXR-LXR heterodimer modulators for the potential treatment of dyslipidemia” (Bioorg Med Chem Lett, 2007).
Blank lines part the entries; values can stand above or below the molecule they belong to. Active and inactive are the calls of the source. No cut-off for these calls is given here.

How the values were obtained:
[1] = Activity at RXR-LXR heterodimer in human THP1 cells assessed as induction of ABCA1 mRNA; type: cell-based; conditions: THP-1
[2] = biological target: T1, Retinoic acid receptor RXR-alpha (Homo sapiens, UniProt P19793); test: (§1) Activity at RXRalpha by GAL4DNA cotransfection assay
T1 sequence (P19793 whole entry): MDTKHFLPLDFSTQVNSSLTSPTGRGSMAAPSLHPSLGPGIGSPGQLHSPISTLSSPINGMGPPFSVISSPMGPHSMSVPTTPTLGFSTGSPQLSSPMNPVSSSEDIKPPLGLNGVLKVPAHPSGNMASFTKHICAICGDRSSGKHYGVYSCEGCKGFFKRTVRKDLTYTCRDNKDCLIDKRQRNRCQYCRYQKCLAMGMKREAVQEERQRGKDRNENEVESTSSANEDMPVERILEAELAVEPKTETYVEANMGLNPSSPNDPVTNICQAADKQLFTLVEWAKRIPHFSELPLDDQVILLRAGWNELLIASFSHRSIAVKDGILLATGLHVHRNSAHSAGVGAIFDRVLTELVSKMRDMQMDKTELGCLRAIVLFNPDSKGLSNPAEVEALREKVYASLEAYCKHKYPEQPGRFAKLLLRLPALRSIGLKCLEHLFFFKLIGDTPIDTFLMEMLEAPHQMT
In short: (§2)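 RXRα co-transfection assay using the yeast GAL4 DNA-binding domain fused to the RXRα ligand-binding domain, with a yeast promoter driving luciferase. EC50 is reported, and efficacy is given as % maximal activation versus the reference RXR agonist.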

[3] = tested on: THP-1; test: Activation of RXR-LXR heterodimer in human THP1 cells assessed as induction of ABCA1 mRNA relative to 5-((3-(1-ethyl-4,4,6-trimethyl-2-oxo-1,2,3,4-tetrahydroquinolin-7-yl)-4-(trifluoromethoxy)phenyl)methylene)thiazolidine-2,4-dione; type: cell-based; set-up: concentration or dose not given beside the values
[4] = biological target: T2, Retinoic acid receptor RXR-alpha (Homo sapiens) (UniProt P19793); test: Activity at RXRalpha by GAL4DNA cotransfection assay relative to 5-((3-(1-ethyl-4,4,6-trimethyl-2-oxo-1,2,3,4-tetrahydroquinolin-7-yl)-4-(trifluoromethoxy)phenyl)methylene)thiazolidine-2,4-dione; in short: as §2
T2 sequence (whole entry): T1 sequence (P19793 whole entry)

[5] = Activity at RXR-PPARgamma heterodimer in primary human preadipocytes assessed as induction of adipocytes fatty acid binding protein by bDNA assay; type: cell-based
[6] = organism: Homo sapiens; test: Activity at RXR-PPARgamma in primary human preadipocytes assessed as induction of adipocytes fatty acid binding protein by bDNA assay relative to rosiglitazone; type: cell-based
[7] = tested on: Rattus norvegicus; test: Effect on serum cholesterol level in high cholesterol diet fed Sprague-Dawley rat at 1 mg/kg, po after 8 days relative to control; type: functional
In short: (§3)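 Male Sprague–Dawley rats were fed a high-cholesterol atherogenic diet ad libitum. After 6 days on the diet, oral dosing began at 0.3, 1, 3 or 10 mg/kg in 15% hydroxypropyl β-cyclodextrin, pH 10, for 8 days total. Serum total cholesterol, HDL-C, LDL-C and triglycerides and plasma Cmax were measured. Groups are compared with vehicle as mean ± SEM by one-way ANOVA with Dunnett's test.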

[8] = tested on: Rattus norvegicus; test: Effect on serum HDL-C level in high cholesterol diet fed Sprague-Dawley rat at 1 mg/kg, po after 8 days relative to control; type: functional; in short: as §3
[9] = tested on: Rattus norvegicus; test: Effect on serum LDL-C level in high cholesterol diet fed Sprague-Dawley rat at 1 mg/kg, po after 8 days relative to control; type: functional; in short: as §3
[10] = tested on: Rattus norvegicus; test: Effect on serum triglyceride level in high cholesterol diet fed Sprague-Dawley rat at 1 mg/kg, po after 8 days relative to control; type: functional; in short: as §3
[11] = organism: Homo sapiens; test: Activity at RXR-PPARgamma in primary human preadipocytes assessed as induction of adipocytes fatty acid binding protein by bDNA assay relative to 5-((3-(1-ethyl-4,4,6-trimethyl-2-oxo-1,2,3,4-tetrahydroquinolin-7-yl)-4-(trifluoromethoxy)phenyl)methylene)thiazolidine-2,4-dione; type: cell-based
[12] = biological target: T2, Retinoic acid receptor RXR-alpha (Homo sapiens); test: as §1; in short: as §2
[13] = Oral bioavailability in Sprague-Dawley rat at 3 mg/kg; type: ADME, organism-based; conditions: in vivo
In short: (§4)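 Sprague–Dawley rats dosed at 3 mg/kg in 10% hydroxypropyl β-cyclodextrin (pH 10). Oral bioavailability, Cmax, AUC and terminal half-life were taken from the plasma profile.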

[14] = Cmax in Sprague-Dawley rat at 3 mg/kg; type: ADME, organism-based; set-up: dose 3 mg/kg; conditions: in vivo; in short: as §4
[15] = AUC in Sprague-Dawley rat at 3 mg/kg; type: ADME, organism-based; set-up: dose 3 mg/kg; conditions: plasma; in short: as §4
[16] = Half life in Sprague-Dawley rat at 3 mg/kg; type: ADME, organism-based; set-up: dose 3 mg/kg; conditions: in vivo; in short: as §4
[17] = Cmax in high cholesterol diet fed Sprague-Dawley rat at 0.3 mg/kg, po; type: ADME, organism-based; set-up: dose 0.3 mg/kg, route oral; conditions: in vivo; in short: as §3
[18] = Cmax in high cholesterol diet fed Sprague-Dawley rat at 10 mg/kg, po; type: ADME, organism-based; set-up: dose 10 mg/kg, route oral; conditions: in vivo; in short: as §3
[19] = tested on: Rattus norvegicus; test: Effect on serum cholesterol level in high cholesterol diet fed Sprague-Dawley rat at 0.3 mg/kg, po after 8 days relative to control; type: functional; in short: as §3
[20] = tested on: Rattus norvegicus; test: Effect on serum cholesterol level in high cholesterol diet fed Sprague-Dawley rat at 3 mg/kg, po after 8 days relative to control; type: functional; in short: as §3
[21] = tested on: Rattus norvegicus; test: Effect on serum cholesterol level in high cholesterol diet fed Sprague-Dawley rat at 10 mg/kg, po after 8 days relative to control; type: functional; in short: as §3
[22] = tested on: Rattus norvegicus; test: Effect on serum HDL-C level in high cholesterol diet fed Sprague-Dawley rat at 0.3 mg/kg, po after 8 days relative to control; type: functional; in short: as §3
[23] = tested on: Rattus norvegicus; test: Effect on serum HDL-C level in high cholesterol diet fed Sprague-Dawley rat at 3 mg/kg, po after 8 days relative to control; type: functional; in short: as §3
[24] = tested on: Rattus norvegicus; test: Effect on serum HDL-C level in high cholesterol diet fed Sprague-Dawley rat at 10 mg/kg, po after 8 days relative to control; type: functional; in short: as §3
[25] = tested on: Rattus norvegicus; test: Effect on serum LDL-C level in high cholesterol diet fed Sprague-Dawley rat at 0.3 mg/kg, po after 8 days relative to control; type: functional; in short: as §3
[26] = tested on: Rattus norvegicus; test: Effect on serum LDL-C level in high cholesterol diet fed Sprague-Dawley rat at 3 mg/kg, po after 8 days relative to control; type: functional; in short: as §3
[27] = tested on: Rattus norvegicus; test: Effect on serum LDL-C level in high cholesterol diet fed Sprague-Dawley rat at 10 mg/kg, po after 8 days relative to control; type: functional; in short: as §3
[28] = tested on: Rattus norvegicus; test: Effect on serum triglyceride level in high cholesterol diet fed Sprague-Dawley rat at 0.3 mg/kg, po after 8 days relative to control; type: functional; in short: as §3
[29] = tested on: Rattus norvegicus; test: Effect on serum triglyceride level in high cholesterol diet fed Sprague-Dawley rat at 3 mg/kg, po after 8 days relative to control; type: functional; in short: as §3
[30] = tested on: Rattus norvegicus; test: Effect on serum triglyceride level in high cholesterol diet fed Sprague-Dawley rat at 10 mg/kg, po after 8 days relative to control; type: functional; in short: as §3
[31] = organism: Mus musculus; test: Decrease in blood glucose level in db/db mouse after 11 days; type: functional, organism-based
In short: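 db/db mice, a diabetes model, were treated for 11 days and blood glucose was monitored.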

EC50 [1]: > 3000 nM
EC50 [2]: 1200 nM
SMILES: CCN1C(=O)CC(C)(C)c2cc(C)c(-c3ccc(/C=C/C(=O)O)s3)cc21

EC50 [1]: 10 nM
SMILES: Cc1cc2c(cc1-c1cc(/C=C/C(=O)O)ccc1OC(F)(F)F)N(C(C)C)C(=O)CC2(C)C
Activity [3]: 70%

EC50 [1]: > 3000 nM
EC50 [2]: 1600 nM
SMILES: CCn1c(=O)c2c(c3ccc(-c4cc(/C=C/C(=O)O)ccc4OC(F)(F)F)cc31)CCC2

EC50 [1]: > 3000 nM
EC50 [2]: 1.8 nM
Activity [4]: 94%
EC50 [5]: 126 nM
SMILES: Cc1cc2c(cc1-c1cc(/C=C/C(=O)O)ccc1OC(F)(F)F)N(CC(F)(F)F)C(=O)CC2(C)C

EC50 [1]: 180 nM
EC50 [2]: 0.9 nM
EC50 [5]: 139 nM
Activity [6]: 25%
SMILES: CCN1C(=O)CC(C)(C)c2cc(C)c(-c3cc(/C=C4\SC(=O)NC4=O)ccc3OC(F)(F)F)cc21
Activity [7]: 371 mg/dL
Activity [8]: 41 mg/dL
Activity [9]: 126 mg/dL
Activity [10]: 216 mg/dL

EC50 [1]: 975 nM
SMILES: CCN1C(=O)CC(C)(C)c2cc(C)c(-c3cc(/C=C/C(=O)O)ccc3OC)cc21

EC50 [1]: > 3000 nM
SMILES: CCN1C(=O)OC(C)(C)c2cc(C)c(-c3cc(/C=C/C(=O)O)ccc3OC(F)(F)F)cc21

EC50 [1]: > 3000 nM
EC50 [2]: > 10000 nM
SMILES: CCN1C(=O)CC(C)(C)c2cc(C)c(-c3ccc(/C=C/C(=O)O)o3)cc21

EC50 [1]: 39.7 nM
EC50 [2]: 173 nM
Activity [4]: 78%
SMILES: CCN1C(=O)C(C)(C)Oc2cc(C)c(-c3cc(/C=C/C(=O)O)ccc3OC(F)(F)F)cc21
Activity [3]: 79%

EC50 [1]: 163 nM
Activity [4]: 86%
EC50 [5]: > 3000 nM
Activity [11]: 240%
SMILES: CCN1C(=O)C(C)(C)Oc2cc(C)c(-c3cc(/C(C)=C/C(=O)O)ccc3OC(F)(F)F)cc21
Activity [3]: 76%

EC50 [1]: > 3000 nM
Activity [12]: inactive
SMILES: Cc1cc2c(cc1-c1cc(/C=C/C(=O)O)ccc1OC(F)(F)F)NC(=O)CC2(C)C

EC50 [1]: > 3000 nM
EC50 [2]: 2.1 nM
Activity [4]: 83%
EC50 [5]: 131 nM
SMILES: CCCN1C(=O)CC(C)(C)c2cc(C)c(-c3cc(/C=C/C(=O)O)ccc3OC(F)(F)F)cc21

EC50 [1]: > 3000 nM
SMILES: CCN1C(=O)CN(C(C)C)c2cc(C)c(-c3cc(/C=C/C(=O)O)ccc3OC(F)(F)F)cc21

EC50 [1]: 296 nM
EC50 [2]: 67.3 nM
Activity [4]: 76%
EC50 [5]: > 3000 nM
bioavailability [13]: 51%
Cmax [14]: 844 ng/mL
AUC [15]: 5520 ng·h/mL
half-life [16]: 4.6 h
Cmax [17]: 61 ng/mL
Cmax [18]: 2120 ng/mL
SMILES: CCN1C(=O)CC(C)(C)c2cc(C)c(-c3cc(/C=C/C(=O)O)ccc3OCC(F)(F)F)cc21
Activity [3]: 60%
Activity [19]: 382 mg/dL
Activity [7]: 440 mg/dL
Activity [20]: 302 mg/dL
Activity [21]: 349 mg/dL
Activity [22]: 16 mg/dL
Activity [8]: 38 mg/dL
Activity [23]: 34 mg/dL
Activity [24]: 41 mg/dL
Activity [25]: 134 mg/dL
Activity [9]: 151 mg/dL
Activity [26]: 102 mg/dL
Activity [27]: 126 mg/dL
Activity [28]: 341 mg/dL
Activity [10]: 182 mg/dL
Activity [29]: 249 mg/dL
Activity [30]: 175 mg/dL
Activity [31]: inactive

EC50 [1]: > 3000 nM
SMILES: CCN1C(=O)CC(C)(C)c2cc(C)c(-c3ccc(/C=C/C(=O)O)cc3OC(F)(F)F)cc21

EC50 [1]: 44 nM
EC50 [2]: 18.3 nM
Activity [4]: 64%
EC50 [5]: > 3000 nM
Activity [11]: 149%
SMILES: Cc1cc2c(cc1-c1cc(/C=C/C(=O)O)ccc1OCC(F)(F)F)N(C(C)C)C(=O)CC2(C)C
Activity [3]: 32%

EC50 [1]: 3.6 nM
EC50 [2]: 1.8 nM
SMILES: CCN1C(=O)CC(C)(C)c2cc(C)c(-c3cc(/C=C/C(=O)O)ccc3OC(F)(F)F)cc21
Activity [3]: 81%

EC50 [1]: 200 nM
EC50 [2]: 24.3 nM
SMILES: Cc1cc2c(cc1-c1cc(/C=C/C(=O)O)ccc1OC(F)(F)F)N(C)C(=O)CC2(C)C
Activity [3]: 56%

EC50 [1]: > 3000 nM
EC50 [2]: 96.6 nM
Activity [4]: 125%
SMILES: CCn1c(=O)c2c(c3cc(-c4cc(/C=C/C(=O)O)ccc4OC(F)(F)F)ccc31)CCC2

EC50 [1]: > 3000 nM
SMILES: CCN1C(=O)C(C)Oc2cc(C)c(-c3cc(/C=C/C(=O)O)ccc3OC(F)(F)F)cc21 (stereo not drawn)
